Source: ChEMBL document CHEMBL1165950, “Design and synthesis of new potent anticancer pyrazoles with high FLT3 kinase inhibitory selectivity” (Bioorg Med Chem, 2010)

What was measured:
Type in all cases: functional
TK-10 = assay: Cytotoxicity against human TK10 cells assessed as cell growth at 1 uM after 48 hrs by sulforhodamine B assay; conditions: TK-10, 48 h, read-out: Activity
A549 [1] = assay: Cytotoxicity against human A549 cells assessed as cell growth at 10 uM after 48 hrs by sulforhodamine B assay; conditions: A549, 48 h, read-out: Activity
How it was run: (§1)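 NCI-60 five-dose screen. Cells were grown in RPMI 1640 with 5% FBS and 2 mM L-glutamine, plated at 5000–40,000 cells/well and preincubated for 24 h. Time-zero plates were TCA-fixed. DMSO-solubilized drug was added at five concentrations (10-fold or ½-log serial dilutions) for 48 h at 37 °C, 5% CO2. Cells were TCA-fixed, stained with 0.4% SRB and read at 515 nm. Percent growth used time-zero, control and test absorbances.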

PC-3 = assay: Cytotoxicity against human PC3 cells assessed as cell growth at 1 uM after 48 hrs by sulforhodamine B assay; conditions: PC-3, 48 h, read-out: Activity
786-0 = assay: Cytotoxicity against human 786-0 cells assessed as cell growth at 1 uM after 48 hrs by sulforhodamine B assay; conditions: 786-0, 48 h, read-out: Activity; how it was run: as §1
NCI/ADR-RES = assay: Cytotoxicity against human NCI/ADR-RES cells assessed as cell growth at 0.001 uM after 48 hrs by sulforhodamine B assay; conditions: read-out: Activity
NCI-H522 = assay: Cytotoxicity against human NCI-H522 cells assessed as cell growth at 10 uM; conditions: read-out: Activity
How it was run: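 NCI-60 screen: cells grown in RPMI 1640 with 5% FBS and 2 mM L-glutamine, plated at 5000–40,000 cells/well according to doubling time, and preincubated 24 h at 37 °C, 5% CO2. The single 10 µM dose (DMSO stock) was added, then incubated 48 h. Cells were TCA-fixed and stained with 0.4% SRB, read at 515 nm, and growth % calculated against time-zero and control plates.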

SF-539 = assay: Cytotoxicity against human SF539 cells assessed as cell growth at 0.01 uM after 48 hrs by sulforhodamine B assay; conditions: SF-539, 48 h, read-out: Activity
NCI-H460 [2] = assay: Cytotoxicity against human NCI-H460 cells assessed as cell growth at 0.01 uM after 48 hrs by sulforhodamine B assay; conditions: NCI-H460, 48 h, read-out: Activity
UACC-257 = assay: Cytotoxicity against human UACC257 cells assessed as cell growth at 1 uM after 48 hrs by sulforhodamine B assay; conditions: UACC-257, 48 h, read-out: Activity
[3] = Cytotoxicity against human RPMI8266 cells assessed as cell growth at 100 nM after 48 hrs by sulforhodamine B assay; conditions: read-out: Activity
K562 [4] = assay: Cytotoxicity against human K562 cells assessed as cell growth at 1 uM after 48 hrs by sulforhodamine B assay; conditions: K562, 48 h, read-out: Activity
OVCAR-8 [5] = assay: Cytotoxicity against human OVCAR8 cells assessed as cell growth at 0.001 uM after 48 hrs by sulforhodamine B assay; conditions: OVCAR-8, 48 h, read-out: Activity
BT-549 = assay: Cytotoxicity against human BT549 cells assessed as cell growth at 0.01 uM after 48 hrs by sulforhodamine B assay; conditions: BT-549, 48 h, read-out: Activity; how it was run: as §1
A549 [6] = assay: Cytotoxicity against human A549 cells assessed as cell growth at 0.01 uM after 48 hrs by sulforhodamine B assay; conditions: A549, 48 h, read-out: Activity; how it was run: as §1
OVCAR-3 [7] = assay: Cytotoxicity against human OVCAR-3 cells assessed as cell growth at 100 nM after 48 hrs by sulforhodamine B assay; conditions: OVCAR-3, 48 h, read-out: Activity
OVCAR-3 [8] = assay: Growth inhibition of human OVCAR-3 cells after 48 hrs by sulforhodamine B assay; conditions: OVCAR-3, 48 h; for CC50: read-out: LC50 (the source's name)
How it was run: (§2)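 NCI 60-cell screen, five-dose mode. Cells grown in RPMI 1640 with 5% FBS and 2 mM L-glutamine and plated at 5000-40,000 cells/well according to doubling time. After 24 h preincubation, a Tz plate was TCA-fixed. Five concentrations (10-fold or 1/2 log dilutions) were applied for 48 h at 37 °C. SRB staining read at 515 nm. IC50 taken from [(Ti-Tz)/(C-Tz)]×100 = 50.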

COLO 205 [9] = assay: Cytotoxicity against human COLO205 cells assessed as cell growth at 1 uM after 48 hrs by sulforhodamine B assay; conditions: COLO 205, 48 h, read-out: Activity; how it was run: as §1
OVCAR-8 [10] = assay: Cytotoxicity against human OVCAR8 cells assessed as cell growth at 100 nM after 48 hrs by sulforhodamine B assay; conditions: OVCAR-8, 48 h, read-out: Activity
HOP-92 = assay: Cytotoxicity against human HOP92 cells assessed as cell growth at 10 uM after 48 hrs by sulforhodamine B assay; conditions: HOP-92, 48 h, read-out: Activity
NCI-H460 [11] = assay: Cytotoxicity against human NCI-H460 cells assessed as cell growth at 10 uM after 48 hrs by sulforhodamine B assay; conditions: NCI-H460, 48 h, read-out: Activity
K562 [12] = assay: Cytotoxicity against human K562 cells assessed as cell growth at 10 uM; conditions: read-out: Activity
How it was run: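 Single-dose NCI-60 screen at 10 µM. Cells were grown in RPMI 1640 with 5% FBS and 2 mM L-glutamine, then treated for 48 h at 37 °C. Protein was measured by SRB staining with absorbance at 515 nm. Percentage growth was recorded, and inhibition percentage was calculated as 100 minus growth percentage.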

LOX IMVI [13] = assay: Cytotoxicity against human LOXIMVI cells assessed as cell growth at 0.001 uM after 48 hrs by sulforhodamine B assay; conditions: read-out: Activity
LOX IMVI [14] = assay: Growth inhibition of human LOXIMVI cells after 48 hrs by sulforhodamine B assay; conditions: for CC50: read-out: LC50 (the source's name); how it was run: as §2
MDA-MB-468 = assay: Growth inhibition of human MDA-MB-468 cells after 48 hrs by sulforhodamine B assay; conditions: MDA-MB-468, 48 h; how it was run: as §2
OVCAR-5 = assay: Cytotoxicity against human OVCAR5 cells assessed as cell growth at 0.001 uM after 48 hrs by sulforhodamine B assay; conditions: OVCAR-5, 48 h, read-out: Activity
SNB-75 = assay: Cytotoxicity against human SNB75 cells assessed as cell growth at 1 uM after 48 hrs by sulforhodamine B assay; conditions: SNB-75, 48 h, read-out: Activity
HCT-15 = assay: Cytotoxicity against human HCT15 cells assessed as cell growth at 100 nM after 48 hrs by sulforhodamine B assay; conditions: HCT-15, 48 h, read-out: Activity
COLO 205 [15] = assay: Growth inhibition of human COLO205 cells after 48 hrs by sulforhodamine B assay; conditions: COLO 205, 48 h; for CC50: read-out: LC50 (the source's name)
How it was run: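 NCI five-dose SRB assay in RPMI 1640 with 5% FBS and 2 mM L-glutamine. Cells were preincubated 24 h, then exposed 48 h at 37 °C to five concentrations (10-fold or half-log serial dilutions from DMSO stocks). TCA fixation, SRB staining, and absorbance at 515 nm followed. IC50 was taken where [(Ti−Tz)/(C−Tz)]×100 = 50, with Tz as time-zero cell density.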

COc1cc(C)cc(-c2c(-c3ccnc(-c4ccc(C(C)=O)cc4)c3)cnn2CC#N)c1
growth at 1 µM (TK-10): 43% | growth at 10 µM (A549 [1]): 30% | growth at 1 µM (PC-3): 24% | growth at 1 µM (786-0): 10% | growth at 0.001 µM (NCI/ADR-RES): 95% | growth at 10 µM (NCI-H522): 45% | growth at 0.01 µM (SF-539): 98% | growth at 0.01 µM (NCI-H460 [2]): 98% | growth at 1 µM (UACC-257): 38% | growth at 0.1 µM [3]: 88% | growth at 1 µM (K562 [4]): 4% | growth at 0.001 µM (OVCAR-8 [5]): 103% | growth at 0.01 µM (BT-549): 86% | growth at 0.01 µM (A549 [6]): 84% | growth at 0.1 µM (OVCAR-3 [7]): 92% | GI50 (OVCAR-3 [8]): 2.61 µM | TGI (OVCAR-3 [8]): 8.05 µM | CC50 (OVCAR-3 [8]): > 100 µM | growth at 1 µM (COLO 205 [9]): -78% | growth at 0.1 µM (OVCAR-8 [10]): 85% | growth at 10 µM (HOP-92): -1% | growth at 10 µM (NCI-H460 [11]): 2% | growth at 10 µM (K562 [12]): 30.1% | growth at 0.001 µM (LOX IMVI [13]): 101% | GI50 (LOX IMVI [14]): 3.39 µM | TGI (LOX IMVI [14]): > 100 µM | CC50 (LOX IMVI [14]): > 100 µM | GI50 (MDA-MB-468): 1.43 µM | LC50 (concentration giving 50% net cell kill) (MDA-MB-468): 2.13 µM | TGI (MDA-MB-468): 3.87 µM | growth at 0.001 µM (OVCAR-5): 85% | growth at 1 µM (SNB-75): -5% | growth at 0.1 µM (HCT-15): 87% | GI50 (COLO 205 [15]): 1.95 µM | TGI (COLO 205 [15]): 3.7 µM | CC50 (COLO 205 [15]): 7.02 µM

COc1cc(C)cc(-c2c(-c3ccnc(-c4ccc(N(C)C)cc4)c3)cnn2CC#N)c1
growth at 1 µM (TK-10): 31% | growth at 10 µM (A549 [1]): 4% | growth at 1 µM (PC-3): 13% | growth at 1 µM (786-0): 2% | growth at 0.001 µM (NCI/ADR-RES): 96% | growth at 10 µM (NCI-H522): -23.6% | growth at 0.01 µM (SF-539): 79% | growth at 0.01 µM (NCI-H460 [2]): 35% | growth at 1 µM (UACC-257): 29% | growth at 0.1 µM [3]: 13% | growth at 1 µM (K562 [4]): -5% | growth at 0.001 µM (OVCAR-8 [5]): 101% | growth at 0.01 µM (BT-549): 44% | growth at 0.01 µM (A549 [6]): 59% | growth at 0.1 µM (OVCAR-3 [7]): -20% | GI50 (OVCAR-3 [8]): 0.03 µM | CC50 (OVCAR-3 [8]): > 100 µM | growth at 1 µM (COLO 205 [9]): 3% | growth at 0.1 µM (OVCAR-8 [10]): 11% | growth at 10 µM (HOP-92): -26% | growth at 10 µM (NCI-H460 [11]): -55% | growth at 10 µM (K562 [12]): 9.74% | growth at 0.001 µM (LOX IMVI [13]): 88% | GI50 (LOX IMVI [14]): 0.0668 µM | TGI (LOX IMVI [14]): > 100 µM | CC50 (LOX IMVI [14]): > 100 µM | GI50 (MDA-MB-468): 0.0261 µM | LC50 (concentration giving 50% net cell kill) (MDA-MB-468): 1.04 µM | TGI (MDA-MB-468): 0.0798 µM | growth at 0.001 µM (OVCAR-5): 90% | growth at 1 µM (SNB-75): 10% | growth at 0.1 µM (HCT-15): 14% | GI50 (COLO 205 [15]): 0.22 µM | TGI (COLO 205 [15]): > 100 µM | CC50 (COLO 205 [15]): > 100 µM

COc1cc(C)cc(-c2nn(CC#N)cc2-c2ccnc(-c3ccc(N(C)C)cc3)c2)c1
growth at 1 µM (TK-10): 29% | growth at 10 µM (A549 [1]): -6% | growth at 1 µM (PC-3): 17% | growth at 1 µM (786-0): -8% | growth at 0.001 µM (NCI/ADR-RES): 96% | growth at 10 µM (NCI-H522): -14.9% | growth at 0.01 µM (SF-539): 107% | growth at 0.01 µM (NCI-H460 [2]): 106% | growth at 1 µM (UACC-257): 48% | growth at 0.1 µM [3]: 57% | growth at 1 µM (K562 [4]): 4% | growth at 0.001 µM (OVCAR-8 [5]): 97% | growth at 0.01 µM (BT-549): 100% | growth at 0.01 µM (A549 [6]): 97% | growth at 0.1 µM (OVCAR-3 [7]): -51% | GI50 (OVCAR-3 [8]): 0.204 µM | TGI (OVCAR-3 [8]): 0.448 µM | growth at 1 µM (COLO 205 [9]): -74% | growth at 0.1 µM (OVCAR-8 [10]): 32% | growth at 10 µM (HOP-92): -13% | growth at 10 µM (NCI-H460 [11]): -51% | growth at 10 µM (K562 [12]): 9.86% | growth at 0.001 µM (LOX IMVI [13]): 98% | GI50 (LOX IMVI [14]): 0.681 µM | TGI (LOX IMVI [14]): 14.8 µM | CC50 (LOX IMVI [14]): > 100 µM | GI50 (MDA-MB-468): 0.181 µM | LC50 (concentration giving 50% net cell kill) (MDA-MB-468): 7.24 µM | TGI (MDA-MB-468): 0.635 µM | growth at 0.001 µM (OVCAR-5): 98% | growth at 1 µM (SNB-75): -12% | growth at 0.1 µM (HCT-15): 15% | GI50 (COLO 205 [15]): 0.32 µM | TGI (COLO 205 [15]): 7.69 µM | CC50 (COLO 205 [15]): 3.91 µM
